Source: PubChem
Only some compounds are listed: those with a hit (about 3.7% of all), similar ones and a draw of the others.
Furin inh: blocks human furin protease activity; purified furin, fluorogenic substrate cleavage; inhibition, % at 20 µM or 30 µM; actives 0.061% (n = 220,000); AID 463115; in the data active = inhibition above about 25%
Target sequence (P09958 108-714 limits assumed): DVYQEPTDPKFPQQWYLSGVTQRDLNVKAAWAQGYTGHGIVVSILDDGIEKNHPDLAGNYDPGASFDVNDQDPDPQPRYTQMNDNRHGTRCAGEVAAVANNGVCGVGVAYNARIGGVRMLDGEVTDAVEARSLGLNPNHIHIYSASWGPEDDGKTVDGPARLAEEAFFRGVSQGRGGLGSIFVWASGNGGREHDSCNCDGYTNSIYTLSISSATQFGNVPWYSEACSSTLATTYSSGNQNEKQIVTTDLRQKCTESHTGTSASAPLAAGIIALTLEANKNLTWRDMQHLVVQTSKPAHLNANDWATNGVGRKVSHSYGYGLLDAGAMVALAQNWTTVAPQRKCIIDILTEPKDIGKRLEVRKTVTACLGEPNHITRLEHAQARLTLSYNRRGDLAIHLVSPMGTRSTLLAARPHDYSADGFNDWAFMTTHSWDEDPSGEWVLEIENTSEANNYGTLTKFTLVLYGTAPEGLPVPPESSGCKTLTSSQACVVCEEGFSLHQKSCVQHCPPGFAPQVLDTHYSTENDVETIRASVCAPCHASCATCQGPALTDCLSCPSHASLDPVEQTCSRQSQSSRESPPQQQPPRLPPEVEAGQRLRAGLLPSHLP
NPY-Y2 PAM-ag: potentiators or agonists of human neuropeptide Y receptor Y2. P49146. actives 0.45% (n = 220,000). activation, % at 3.6 µM. cells expressing NPY-Y2, potentiator/agonist read-out; in the data active = activation above about 27%;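 note: cells stimulated with NPY near EC25 plus isoproterenol at EC100; 0% = vehicle plus submaximal agonist and 100% = vehicle plus saturating agonist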
NPY-Y1 PAM-ag: potentiators or agonists of human neuropeptide Y receptor Y1; P25929; NPY-Y1 expressing cells, potentiator/agonist activation; activation, % at 3.6 µM; actives 0.37% (n = 220,000); AID 1304; in the data active = activation above about 33%, passing the limit was not always enough;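 note: cells stimulated with NPY at EC10 then isoproterenol at EC100; 0% = low agonist plus stimulus and 100% = saturating agonist plus stimulus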
NPY Y1 blocker: antagonists of human neuropeptide Y receptor Y1; HEK293-CNG Y1 cells, membrane potential fluorescence; NPY at EC95, then isoproterenol; inhibition, % at 3.6 µM; actives 1% (n = 200,000);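 active = inhibition above the campaign mean inhibition of all tested compounds plus 3 SD, cut at about 20% in these data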;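 note: 0% = DMSO wells given NPY plus isoproterenol and 100% = isoproterenol alone without NPY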
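Material: HEK293 cells with Y1 receptor plus CNG channel; times: compound incubation 1 h at room temperature, readout 45 min post-stimulation; signal: fluorescence, membrane potential probe; read-out basis: fluorescence ratio normalized to % inhibition between controls; benchmarks: full-block control isoproterenol-only wells, zero-block control NPY plus isoproterenol wells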
KCC2 mod: modulators of human KCC2 chloride dependent transport. Q9H2X9. KCC2 cells, thallium flux FluoZin-2 fluorescence. AID 1456. actives 2.2% (n = 190,000). B-score of Tl+ flux slope (higher = more flux/activation; lower = inhibition) at 10 µM;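 active = thallium flux slope and its plate-corrected score both differing from the plate sample mean at a set confidence after two filtering rounds, in either direction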;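 note: slope of fluorescence scaled to starting intensity during 10 to 20 s after thallium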
NPY Y2 blocker: antagonists of human neuropeptide Y receptor Y2; NPY-Y2 expressing cells, antagonist mode; inhibition, % at 2.7 µM; actives 0.99% (n = 140,000);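 note: 0% = vehicle with agonist challenge and 100% = reference antagonist with challenge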
NPY-Y1 ant conf: confirmation of human neuropeptide Y receptor Y1 antagonists; shares compounds with NPY Y1 blocker; HEK293-CNG NPY-Y1, membrane potential fluorescence, cAMP; NPY challenge against isoproterenol-raised cAMP; inhibition, % at 3.6 µM; actives 21% (n = 1,200); AID 1254; in the data active = inhibition above about 20%;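 note: 0% = vehicle with agonist plus stimulus and 100% = stimulus alone without agonist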
NPY-Y2 antag ct: antagonizes human NPY-Y2, counter-screen to NPY-Y1 antagonists. shares compounds with NPY Y1 blocker. HEK293 NPY-Y2 CNG membrane potential fluorescence, antagonism; cells given NPY, then isoproterenol. inhibition, % at 3.6 µM. actives 28% (n = 1,200);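 note: 0% = DMSO with agonist challenge and 100% = reference antagonist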
Starred values were filed as active, the others as inactive; i = inactive; . = not tested or not shown. Cut-off read from the data, not from the text of the source, unless noted: active = inhibition above about 17%; inactive = the rest.

SMILES	Furin inh	NPY-Y2 PAM-ag	NPY-Y1 PAM-ag	NPY Y1 blocker	KCC2 mod	NPY Y2 blocker	NPY-Y1 ant conf	NPY-Y2 antag ct
CCOC(=O)c1c(NC(C)=O)sc2c(OCC(O)CNC(C)(C)C)c(Br)ccc12 (configuration not stated)	-14	-108	-198	122*	1.5	.	98*	115*
O=C(Cc1ccc(Cl)c(Cl)c1)Nc1ccc2[nH]c(=O)[nH]c2c1	-32	-2	0	7	1	.	.	.
C/C(=N\Nc1nc(C)c(C)s1)c1ccc([N+](=O)[O-])cc1	-27	20	26	38*	0.00086	.	42*	54*
CCOC(=O)C(=CNc1cc(C)nn1-c1ccc(Cl)cc1)C(=O)OCC	-17	11	13	24*	.	9	21*	5
CCc1cc2c(=O)c(-c3nc(C)cs3)coc2cc1OC(C)C(=O)NCCO (configuration not stated)	-7	3	12	6	-0.047	1	.	.
Cc1cc(C)c(S(=O)(=O)Nc2ccc3c4c(cccc24)CC3)c(C)c1	-12	-51	-64	23*	-0.41	8	9	37*
COCCn1c(SCC(=O)Nc2sccc2C(N)=O)nc2cc(Cl)ccc2c1=O	-17	21	44	-8	-0.36	-1	.	.
C/C(=N\O)c1ccc(Cl)c(Cl)c1	-20	-22	-28	.	-0.032	.	.	.
Cc1ccc(-c2nc(C#N)c(N3CCCCC3)o2)cc1	-36	-40	-39	6	-0.19	5	.	.
CCCOc1ccc(Cn2c(=O)oc3ccc(C)cc32)cc1OC	-11	-29	-42	32*	1.6	4	6	8
c1ccc(-n2cc(CN3CCCC3)c(-c3ccc4c(c3)OCO4)n2)cc1	-30	-5	-11	0	0.28	.	.	.
Cn1cc(Br)c(C(=O)Nc2nccs2)n1	-15	12	-10	3	-0.056	4	.	.
COC(=O)c1ccc(C2C(Oc3ccc(OC)cc3)C(=O)N2CCc2ccc(F)cc2)cc1 (configuration not stated)	-19	0	-12	21*	-0.67	16	7	7
CCCCN(C)C(=O)c1nc2ccccn2c1CN1CCN(C/C=C/c2ccccc2)CC1	-30	-15	-2	26*	-0.64	.	18	10
CCCn1c(NC(=O)c2ccc(Cl)c(S(=O)(=O)N3CCCC3)c2)nc2ccccc21	-25	-38	-74	22*	-0.2	11	13	22*
Cc1ccsc1-c1nc(CN2CCCC2c2ccc(F)cc2)c(C)o1 (configuration not stated)	-12	3	2	9	0.22	.	.	.
CN(Cc1ccccc1)c1nc2c(c(=O)[nH]c(=O)n2C)n1CCSc1ncccn1	-18	-4	7	2	-0.47	-2	.	.
O=C(Nc1cccc(Cl)c1)c1ccc(F)c(S(=O)(=O)NCc2ccc3c(c2)OCO3)c1	-3	-6	-5	5	-1.9	3	.	.
c1ccc(-c2nc3cnccn3c2Nc2ccc3c(c2)OCCO3)cc1	5	-1	-25	37*	-1.4	12	5	5
CCOc1ccccc1CN1CCC(CO)(CCOc2ccccc2)CC1	-17	-32	-49	31*	-1.5	.	14	17
CSc1nc(N2CCN(c3ccccc3Cl)CC2)c2ccccc2n1	-8	-34	-64	30*	-0.25	.	22*	27*
O=C(CSc1nnc(CNc2ccc(F)cc2)o1)N1CCN(C(=O)c2ccco2)CC1	-28	-2	-12	-2	-0.63	1	.	.
c1ccc(CN2CCN(c3nc(-c4ccccc4)nc(-n4ccnc4)n3)CC2)cc1	-12	-31	-116	40*	-0.95	16	24*	23*
CCOC(=O)C1(Cc2ccccc2)CCN(Cc2cc(OC)c3c(c2)OCO3)CC1	-24	-8	-1	25*	0.49	.	7	10
O=C(OCc1cn(-c2ccc(Cl)cc2)nn1)c1ccccc1	-18	-14	-27	21*	0.55	8	10	12
SMILES	Furin inh	NPY-Y2 PAM-ag	NPY-Y1 PAM-ag	NPY Y1 blocker	KCC2 mod	NPY Y2 blocker	NPY-Y1 ant conf	NPY-Y2 antag ct
Cc1c(Cl)ccc2c(C(=O)NCCN3CCCCC3)cc(-c3ccccn3)nc12	-5	-63	-102	25*	1.1	.	20	29*
COc1ccccc1CNC(=O)CSc1ccccc1	-7	-9	17	-5	0.0049	.	.	.
O=C(NCc1ccco1)C1CCN(S(=O)(=O)c2ccc(-n3cnnn3)cc2)CC1	-22	5	-6	21*	0.92	2	0	3
COc1ccc(CC2SC(=Nc3ccc(F)cc3)NC2=O)cc1 (configuration not stated)	-13	-2	-11	4	-0.28	.	.	.
CCOC(=O)Cc1csc(NC(=O)c2ccc(OC)c(OC)c2)n1	-23	-6	21	4	-0.0054	0	.	.
CCCCNC(=O)c1sc2nc(C)cc(COC)c2c1-n1cccc1	-22	-22	-44	21*	-1.8	9	20	12
O=C1NC(=O)C(CC(=O)N(Cc2ccco2)C2(C(=O)NC3CCCC3)CCCCC2)N1 (configuration not stated)	-15	9	-20	1	.	6	.	.
NC(=O)COC(=O)CSc1cccc2cccc(Cl)c12	-22	-34	-48	27*	-1.8	.	13	14
O=C(Nc1cccc(Cl)c1)c1csc(-c2ccccc2)n1	-17	-40	-22	23*	.	16	6	8
C/C(=N\NC(=O)Cc1ccccc1)c1cccs1	-19	-8	20	9	0.031	2	.	.
N=c1n(Cc2ccc(Cl)cc2)c2ccccc2n1CC(O)COc1ccccc1 (configuration not stated)	-14	-26	-9	41*	-0.1	.	26*	22*
CN(C)S(=O)(=O)c1ccc(C(=O)N2CCN(S(=O)(=O)c3cccs3)CC2)cc1	-18	3	-11	2	.	.	.	.
CC(OC(=O)CC(NC(=O)c1ccccc1Cl)c1ccccc1)C(=O)Nc1cccc(Cl)c1Cl (configuration not stated)	-3	-16	-47	30*	-1.9	9	27*	17*
CCN(CC)CCN1C(=O)c2oc3ccccc3c(=O)c2C1c1ccccc1 (configuration not stated)	-9	-2	7	0	.	3	.	.
O=C(O)c1cc2c(s1)-c1ccccc1CC2	-167	-16	-31	21*	-0.52	13	10	13
